# Bioassay records as filed in PubChem BioAssay.
# Shown are actives, neighbours in structure and some others; about 4.6% of the full set was active somewhere.
# TAAR1 agonist – human TAAR1 agonism; Q96RJ0; CHO RD-HGA16 TAAR1, Fluo-8 calcium fluorescence; vehicle wells 0%, saturating PEA agonist 100%; activation, % at 3 µM; 360,000 compounds, 0.99% hits; AID 624467;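 active = activation above the mean activation of all test compounds in the run plus 3 SD, cut at about 38% in these data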
# Target sequence (Q96RJ0 whole entry, looked up): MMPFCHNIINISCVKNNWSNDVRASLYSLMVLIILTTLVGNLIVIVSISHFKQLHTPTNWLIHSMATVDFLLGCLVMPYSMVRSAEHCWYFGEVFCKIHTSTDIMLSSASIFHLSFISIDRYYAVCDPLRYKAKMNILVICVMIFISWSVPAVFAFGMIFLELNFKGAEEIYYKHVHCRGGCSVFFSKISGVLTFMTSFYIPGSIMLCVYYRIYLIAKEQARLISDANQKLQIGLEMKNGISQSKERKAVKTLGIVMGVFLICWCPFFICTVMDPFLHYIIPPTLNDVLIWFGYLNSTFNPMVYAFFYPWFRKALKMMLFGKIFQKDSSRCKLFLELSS
#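 Benchmarks: low control DMSO, high control PEA (EC100); System: CHO RD-HGA16 cells carrying human TAAR1 plus Gα16; Detection: Fluo-8 fluorescence, 5 s baseline then 140 s kinetic read; Schedule: 17-24 h plating, Fluo-8 75 min 37 °C, 30 min RT; Read-out basis: % activation from peak over basal fluorescence ratio, DMSO-to-PEA scaled.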
# TAAR1 antag – human TAAR1 antagonism. inhibition, % at 3 µM. 360,000 compounds, 1.5% hits. CHO RD-HGA16 TAAR1, Fluo-8 calcium fluorescence, antagonist. Q96RJ0. AID 624466;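 active = inhibition above a per-plate cutoff, the mean inhibition of test compounds on that plate plus 3 SD, cut at about 49% in these data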;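 note: 0% = DMSO plus EC80 beta-PEA response and 100% = DMSO alone without agonist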
#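 Test system – hTAAR1-expressing CHO RD-HGA16 cells, Gα16-coupled · Reagent – β-PEA at EC80 concentration, post-compound challenge · Compound dosing – 3 µM, single point · Timing – 140 s kinetic read after compound, 140 s after agonist · Detection – Fluo-8 intracellular calcium dye fluorescence, real-time kinetic reads · Control set – DMSO and EC80 PEA controls · Repeats – n of 1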
# OX1R antag-1 – antagonists of human orexin 1 receptor (OX1R). OX1R-expressing cells, FRET antagonist read-out. AID 485270. 330,000 compounds, 1.8% hits. inhibition, % at 6.6 µM; in the data active = inhibition mostly above about 38%, no sharp cut-off; inactive = mostly below about 40%;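 note: 0% = agonist challenge alone and 100% = reference antagonist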
# CHO parental Ca – counter-screen: ATP calcium response change in parental CHO cells; 330,000 compounds, 0.63% hits; parental CHO-K1, ATP-induced calcium, Fluo-8 fluorescence; inhibition, % at 5.6 µM; AID 463079;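 active = inhibition above that plate's mean sample inhibition plus 3 SD, cut at about 26% in these data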;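 note: 0% = ATP-challenged DMSO wells and 100% = DMSO wells without ATP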
#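 Material: Parental CHO cells | Reagent: ATP | Compound dosing: Single nominal dose of 5.6 µM per compound | Detection: Intracellular calcium via Fluo-8 no-wash fluorescent dye | Read-out: % inhibition of ATP-induced calcium mobilization | Benchmarks: Low control ATP plus DMSO, high control DMSO only | Replicates: Singlicate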
# OX1R antag-2 – blocks the human orexin 1 receptor; O43613; CHO/OX1R cells, Fluo-8 calcium fluorescence, orexin A; inhibition, % at 5 µM; 330,000 compounds, 0.43% hits;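 active = inhibition above its plate's threshold, mean inhibition of all tested compounds on the plate plus 3 SD, cut at about 37% in these data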;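 note: 0% = orexin A challenge wells and 100% = SB-334867-A antagonist wells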
# GPR7 antagonist – blocks human GPR7 receptor signaling. GPR7-expressing cells, fluorescence antagonist assay. P48145. 290,000 compounds, 1.1% hits. inhibition, % at 4.4 µM; in the data active = inhibition above about 16%, passing the limit was not always enough;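 note: cells stimulated with the agonist NPW; 0% = agonist with vehicle and 100% = vehicle without agonist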
# Target sequence (P48145 whole entry, looked up): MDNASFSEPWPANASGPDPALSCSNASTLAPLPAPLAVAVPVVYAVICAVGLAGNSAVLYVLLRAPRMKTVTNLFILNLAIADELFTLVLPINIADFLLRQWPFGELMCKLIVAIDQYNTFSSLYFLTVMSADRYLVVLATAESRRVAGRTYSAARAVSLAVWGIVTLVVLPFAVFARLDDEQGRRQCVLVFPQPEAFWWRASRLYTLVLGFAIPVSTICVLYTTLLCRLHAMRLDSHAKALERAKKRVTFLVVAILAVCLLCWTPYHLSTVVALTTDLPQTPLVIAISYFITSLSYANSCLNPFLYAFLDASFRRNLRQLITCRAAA
# * hit, by the source's call; nt = not tested or not shown; ! = a repeat was not active.
SMILES,TAAR1 agonist,TAAR1 antag,OX1R antag-1,CHO parental Ca,OX1R antag-2,GPR7 antagonist
O=C(O)C1C2C=CC(C2)C1C(=O)NCc1ccccn1 (stereo unspecified),nt,nt,-7,-10,-7,-3
CN(C(=O)c1ccccc1F)C(c1ccccc1)c1ccccc1,6,36,23,-18,-13,15
O=[N+]([O-])c1ccc(S(=O)(=O)N(CC(O)CN2CCCCC2)c2ccccc2)cc1 (stereo unspecified),3,4,48*,-15,-2,5
Cc1occc1-c1nnc(-c2cc([N+](=O)[O-])cc([N+](=O)[O-])c2)o1,11,-4,59*,-16,-20,-2
COc1ccc(N2CCN(C(=O)c3cccc(NS(=O)(=O)c4cccc(F)c4)c3)CC2)cc1,1,-29,nt,nt,nt,-3
COc1ccccc1NC(=O)c1cnc(Nc2ccccc2OC)c2ccccc12,0,16,74*,-33,-11,-20
O=C1Nc2ccccc2C12Nc1ccccc1-c1nc3ccccc3n12 (stereo unspecified),2,6,8,-8,-23,21*
CCCC[C@@H]1C=C(C(=O)O)[C@H](c2ccc(Cl)cc2)N1S(=O)(=O)c1ccc(C)cc1,0,1,22,-11,-6,nt
O=C(NCc1ccccc1)[C@H]1CCCN1C(=O)[C@H]1CCCN1C(=O)c1ccc(F)cc1,2,-13,nt,nt,nt,nt
CCN(CC(=O)Nc1cc(Cl)ccc1C)C(=O)C1CCCCC1,0,-1,23,6,-19,7
Cc1ccc(NC(=O)N2CCc3ccccc3C2)cc1C,31,16,nt,nt,nt,0
CC1COC(=C2C(=O)OCC2C)C1 (stereo unspecified),-1,-9,nt,nt,nt,nt
NC(=O)CN1C(=O)C(O)(CC(=O)c2ccccc2O)c2ccccc21 (stereo unspecified),1,4,56*,3,6,-15
CCc1nc2ccc(C(=O)NCCNC(C)=O)cn2c1N(C)Cc1ccc(OC)cc1,2,-17,nt,nt,nt,nt
COc1c(OC(C)=O)ccc(/C=C/c2ccc3ccccc3n2)c1[N+](=O)[O-],9,17,42*,-7,2,5
COc1ccc(/C=C2\Oc3cc(OCC(=O)N4CCC[C@H]4C(=O)O)ccc3C2=O)cc1OC,nt,nt,51*,-11,-4,5
O=[N+]([O-])c1ccc2nc(-c3ccc(Cl)cc3)[nH]c2c1,35,21,25,20,12,24*
COc1ccc(C(N)c2nccc3cc(OC)c(OC)cc23)cc1OC (stereo unspecified),nt,nt,73*,-14,-41,-2
COc1ccc(/C=C2\Oc3cc(OCC(=O)N4CCC[C@H]4C(=O)O)ccc3C2=O)c(OC)c1OC,2,-8,39,-10,-6,-2
O=C(/C=C/c1ccc([N+](=O)[O-])cc1)OCC(=O)N1CCCC1,3,-20,45*,-17,-14,nt
O=C(NCc1ccco1)c1ccc(-c2csnn2)cc1,-1,12,4,-4,-11,-6
CN(C(=O)c1ccc(NC(=O)Cc2cccc([N+](=O)[O-])c2)cc1)C1CC1,3,-5,16,-1,3,nt
CCCCNc1cccc2c1S(=O)(=O)N[C@H](Cc1ccccc1)CO2,-1,43,nt,nt,nt,nt
O=C(c1nc[nH]c1C(=O)N1CCc2ccccc2C1)N1CCc2ccccc2C1,38*,48,12,-8,4,nt
COc1cccc(NC(=O)Cn2nnc(C(=O)Nc3ccccc3)c2N)c1,8,-10,8,-8,-10,-17
SMILES,TAAR1 agonist,TAAR1 antag,OX1R antag-1,CHO parental Ca,OX1R antag-2,GPR7 antagonist
CC(=O)c1cccc(NC(=O)Nc2nc(C)cc(C)n2)c1,1,-18,59*,-1,0,-6
C[C@H](CO)N1C[C@H](C)[C@H](CN(C)C(=O)Nc2ccc(C(F)(F)F)cc2)OCc2cnnn2CCCC1=O,13,-7,nt,nt,nt,nt
Cc1ccc(C)c(NC(=O)c2cc(C)nc3ccccc23)c1,2,3,17,67*,-16,-3
COc1ccccc1/C=C1\SC(=S)N(CCC(=O)N2CCCCC2CCO)C1=O (stereo unspecified),8,-6,0,-37,-25,-10
Brc1ccc(N=C(c2ccccc2)c2ccncc2)cc1,-1,-2,10,4,5,-5
Cc1ccc(NC(=O)C2CCN(S(=O)(=O)c3cccs3)CC2)cc1,1,19,-3,-4,-21,0
CC(=O)c1c(C)n([O-])c2ccc(C)cc2[n+]1=O,2,-19,41*,-4,2,-2
CC(=O)Nc1ccc(OCC(O)Cn2c3ccccc3c3ccccc32)c(C)c1 (stereo unspecified),36,65*,16,9,23,6
O=C(N/N=C/c1cc2c(cc1Br)OCO2)c1cc2ccccc2o1,0,6,76*,-16,-1,-16
COc1cc(OC)cc(C(=O)Nc2nc(CC(=O)NCc3ccc(F)cc3)cs2)c1,8,50*,22,-22,-10,nt
COc1ccc(C2/C=C\CN(C(=O)Nc3ccc(C(F)(F)F)cc3)CC(=O)N2Cc2ccc(F)cc2)cc1 (stereo unspecified),nt,nt,33,60*,9,nt
CCCc1c(-c2cccc(F)c2)ncn1CCc1ccccc1OC,19,13,nt,nt,nt,nt
Clc1ccc(C(Cn2ccnc2)OCc2c(Cl)cccc2Cl)c(Cl)c1 (stereo unspecified),11,51*,26,60*,19,nt
CCCCc1c(-c2ccccc2OC)ncn1Cc1ccc(F)cc1F,0,-18,nt,nt,nt,nt
C#CCN1C(=O)S/C(=C/C=C/c2ccc(N(C)C)cc2)C1=O,24,34,21,72*,79*,15
O=S(=O)(c1ccccc1)N1CCN(c2ncnc3sc(-c4ccccc4)cc23)CC1,4,-4,nt,nt,nt,-8
Nc1c2c(nc3sc4c(c13)CCCC4)-c1ccccc1CC2,-3,9,72*,-10,-7,-4
Cn1c(Cc2ccccc2)nnc1SCC(=O)NC1CC1,-3,-5,-5,-9,-13,3
Cn1nc(CC(=O)Nc2ccc3c(c2)OCCO3)c2ccccc2c1=O,6,26,51,48*,47*,3
CCN(c1ccccc1)S(=O)(=O)c1cc(C(=O)NCc2ccco2)ccc1C,6,-1,0,-6,0,nt
